Screening results from PubChem BioAssay.
NF-kB neuron act: compounds increasing NF-kB expression in human neuronal cells; 1.6% of 190,000 active; NF-kB reporter expression; hits give high values; AID 1239; fold change at 12.5 µM; in the data active = fold change above about 3.3
APP 5'UTR act: activates APP 5'UTR luciferase reporter. SH-SY5Y APP 5'UTR luciferase reporter, luminescence; zero percent = DMSO vehicle wells. activation, % at 2 µM. 1% of 190,000 active;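 active = activation above a set limit, based on mean plus 3 SD of controls, cut at about 140% in these data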
STAT1 blocker: reduces IFN-gamma driven STAT1 reporter signal | NIH 3T3 STAT1-luciferase reporter, luminescence | inhibition, % at 5.5 µM | 0.35% of 200,000 active | AID 920;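 active = inhibition above a set limit, the mean inhibition across all tested compounds plus 3 SD, cut at about 34% in these data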
STAT3 act-1: increases IL-6 driven STAT3 reporter signal; U3A cells, IL-6 STAT3-luciferase reporter, luminescence; 100% = signal with IL-6 EC80 alone; activation (% of control), % at 5.6 µM; 0.91% of 190,000 active; AID 871;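 active = activation above the screen-wide mean of compound activation plus 3 SD, cut at about 130% in these data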
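Material: STAT3-luciferase reporter U3A cells. Controls: IL-6-treated wells, 100% activation. Read-out: % activation versus median of IL-6-stimulated wells. Probe or stimulus: IL-6 stimulus at 33 ng/mL final. Timing: compound 1 h, then IL-6 6 h at 37 °C. Signal: reporter luminescence signal.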
STAT1 act-1: increases IFN-gamma driven STAT1 reporter signal. NIH 3T3 STAT1-luciferase reporter, luminescence; 100% = IFN-gamma alone, no compound. activation (% of control), % at 5.5 µM. 2.6% of 200,000 active;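 active = activation above the screen-wide mean activation plus 3 SD, cut at about 130% in these data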
STAT3 inh: STAT3 signaling inhibition; 0.89% of 190,000 active; U3A cells, IL-6 STAT3-luciferase reporter, luminescence; host cell line lacks STAT1; AID 862; inhibition, % at 5.5 µM;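 active = inhibition above the mean inhibition across all screened compounds plus 3 SD, cut at about 44% in these data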
STAT3 act-2: confirmation of STAT3 signaling activators | shares compounds with STAT3 act-1 | U3A STAT3-luciferase reporter, IL-6 potentiation, luminescence; U3A cells lack STAT1; 100 means same as IL-6 alone | potentiation (% of control), % at 5.7 µM | 64% of 1,200 active;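 active = percent activation of the STAT3 luciferase reporter above a set limit taken from the earlier primary screen, cut at about 130% in these data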
NFkB act 2: counter-screen for STAT3 activators: NF-kappaB activation; shares compounds with STAT3 act-1; human cells, NF-kappaB reporter activation; activation (% of control), % at 5.7 µM; AID 1309; 11% of 1,200 active; in the data active = activation above about 120%;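 note: reporter induced by TNF-alpha stimulation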
STAT1 act-2: STAT1 activation in STAT3 activator counter-screen; shares compounds with STAT3 act-1; NIH 3T3 STAT1-luciferase reporter, IFN-gamma, luminescence; activation (% of control), % at 5.7 µM; 13% of 1,200 active; AID 1318;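 active = activation above the solvent-only control well mean plus 3 SD, set per screening run, cut at about 120% in these data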
Of the large screens only hits and unclear results are named; the others gave an inactive call (follow-up assays come after a bar, where shown). Shown are actives, neighbours in structure and some others; about 4.9% of the full set was active somewhere.

Cc1cc(NS(=O)(=O)c2ccc(NC(=O)c3oc4ccccc4c3C)cc2)no1	STAT3 act-1 145 | STAT3 act-2 inactive | NFkB act 2 inactive | STAT1 act-2 inactive
Cc1ccc(Nc2nnc(SC/C(O)=C(\C#N)c3nc4ccccc4[nH]3)s2)c(C)c1	STAT3 act-1 145 | STAT3 act-2 151 | NFkB act 2 inactive | STAT1 act-2 inactive
COc1ccccc1-c1nnc(SCC(=O)O)n1C	STAT3 act-1 164 | STAT3 act-2 153 | NFkB act 2 inactive | STAT1 act-2 inactive
S=c1[nH]nc(Cn2cnc3ccccc32)n1-c1ccccc1	none
O=C(CCCSc1nc2ccccc2s1)NCc1ccco1	STAT3 act-1 150 | STAT3 act-2 136 | NFkB act 2 inactive | STAT1 act-2 inactive
Cn1c(=O)c2c(nc(N3CCCC3)n2CC(O)CO)n(C)c1=O (configuration not stated)	STAT3 act-1 141 | STAT3 act-2 inactive | NFkB act 2 inactive | STAT1 act-2 inactive
COc1ccc2ncn(-c3ccccc3)c2c1	STAT3 act-1 136 | STAT3 act-2 inactive | NFkB act 2 inactive | STAT1 act-2 inactive
CCOc1ccccc1C(=O)Nn1c(C2CCC2)nc2ccccc2c1=O	STAT3 act-1 162 | STAT3 act-2 158 | NFkB act 2 inactive | STAT1 act-2 inactive
COc1ccc(OC)c(Nc2ncnc3sc(-c4ccccc4)cc23)c1	none
O=C(CCCC(=O)OCC(Cl)=C(Cl)Cl)Nc1ccc(F)cc1	none
CS(=O)(=O)NCC(c1ccco1)N1CCN(c2ccc(F)cc2)CC1 (configuration not stated)	none
CCOCCCNC(=O)C(NC(=O)Cc1c[nH]c2ccccc12)c1ccccc1 (configuration not stated)	STAT3 act-1 144 | STAT3 act-2 135 | NFkB act 2 inactive | STAT1 act-2 inactive
O=c1c(Cl)c(N/N=C/c2ccc(Br)cc2)cnn1-c1ccccc1	STAT3 act-1 150 | STAT3 act-2 inactive | NFkB act 2 inactive | STAT1 act-2 inactive
O=C(NCc1ccco1)c1cnc2sccn2c1=O	none
O=c1c2ccccc2ncn1Cc1ccco1	STAT3 act-1 147 | STAT3 act-2 145 | NFkB act 2 inactive | STAT1 act-2 inactive
C(=N\c1nccs1)/c1c[nH]c2ccccc12	STAT3 act-1 167 | STAT3 act-2 inactive | NFkB act 2 inactive | STAT1 act-2 inactive
O=c1c(N=Nc2ccc(O)cc2)c(-c2ccccc2)[nH]n1-c1ccc([N+](=O)[O-])cc1	none
CCS(=O)(=O)Nc1c(C(=O)O)[nH]c2ccccc12	STAT3 act-1 164 | STAT3 act-2 169 | NFkB act 2 inactive | STAT1 act-2 inactive
CCOC(=O)C1=C(CSc2nc(-c3ccccc3)ccc2C#N)OC(N)=C(C#N)C1c1cccnc1 (configuration not stated)	NF-kB neuron act 3.84, STAT3 act-1 136.5 | STAT3 act-2 inactive | NFkB act 2 inactive | STAT1 act-2 inactive
O=C(c1ccc(F)cc1)N1CCN2C(=O)c3ccccc3C12c1ccc(Cl)cc1 (configuration not stated)	STAT3 act-1 204 | STAT3 act-2 146 | NFkB act 2 inactive | STAT1 act-2 inactive
CC(C)Sc1nc2ccsc2c(=O)[nH]1	none
C=CCn1c(COc2cc(C)ccc2C(C)C)nnc1SCC(=O)c1c(N)n(C)c(=O)n(C)c1=O	none
O=C1C2C3C=CC(C4CC34)C2C(=O)N1/N=C/c1ccc([N+](=O)[O-])s1 (configuration not stated)	none
CCOc1ccc(C(=O)Nc2ccc(C(F)(F)F)n(C)c2=O)cc1	none
CCCCCN(C(=O)CN1CCC(Cc2ccccc2)CC1)c1c(N)n(CCCC)c(=O)[nH]c1=O	none
O=C(c1ccccc1)N1CCCCC(S(=O)(=O)c2ccc3ccccc3c2)C1=O (configuration not stated)	none
